{"source": "ChEMBL document CHEMBL4376814", "about": "“Novel cyclin-dependent kinase 9 (CDK9) inhibitor with suppression of cancer stemness activity against non-small-cell lung cancer” (Eur J Med Chem, 2019)", "key": {"[1]": {"biological_target": "CDK6/cyclin D3 (Homo sapiens, UniProt Q00534)", "sequence (P30281 whole entry)": "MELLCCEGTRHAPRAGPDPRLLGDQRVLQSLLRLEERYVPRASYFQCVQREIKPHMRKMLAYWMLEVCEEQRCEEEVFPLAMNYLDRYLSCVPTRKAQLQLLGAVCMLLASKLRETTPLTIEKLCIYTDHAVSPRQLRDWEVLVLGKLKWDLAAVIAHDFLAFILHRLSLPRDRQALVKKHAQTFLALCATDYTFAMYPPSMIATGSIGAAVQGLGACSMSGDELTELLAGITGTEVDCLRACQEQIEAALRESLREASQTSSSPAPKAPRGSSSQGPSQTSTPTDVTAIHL", "sequence (Q00534 whole entry)": "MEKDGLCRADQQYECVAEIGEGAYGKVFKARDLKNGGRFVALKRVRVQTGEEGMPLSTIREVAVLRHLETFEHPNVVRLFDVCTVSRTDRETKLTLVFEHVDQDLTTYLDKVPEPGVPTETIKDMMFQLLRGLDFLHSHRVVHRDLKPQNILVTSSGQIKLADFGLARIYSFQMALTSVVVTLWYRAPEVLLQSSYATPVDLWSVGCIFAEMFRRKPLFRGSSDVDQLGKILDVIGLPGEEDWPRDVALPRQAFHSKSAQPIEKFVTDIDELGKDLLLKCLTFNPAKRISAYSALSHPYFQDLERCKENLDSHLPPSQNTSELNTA", "assay": "Inhibition of recombinant full-length human CDK6/cyclinD3 using histone H1 as substrate measured after 40 mins in presence of [gamma33P]ATP by scintillation counting method", "type": "protein-complex assay"}, "[2]": {"tested_on": "U-937", "assay": "Antiproliferative activity against human U937 cells assessed as inhibition of cell viability after 72 hrs by CCK-8 assay", "type": "functional, cell-based", "details": "U-937, 72 h", "procedure,_shortened": "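Cells kept at 37 °C, 5% CO2 in DMEM or RPMI-1640 with 10% FBS and 1% penicillin/streptomycin, then seeded at 3000 cells/well (adherent) or 10,000 cells/well (suspension). Exposed to a range of concentrations for 72 h. CCK-8 added for 1-4 h before reading A450. […] Three independent experiments.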"}, "[3]": {"tested_on": "A549", "assay": "Induction of cell cycle arrest in human A549 cells assessed as accumulation at G2/M phase after 24 hrs by propidium iodide/RNase staining based flow cytometric analysis", "type": "functional", "procedure,_shortened": "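A549 and H1299 plated at 5×10^5 cells/mL in 6-well plates, treated after adherence for 24 h. Washed with PBS, fixed overnight in ice-cold 75% ethanol, stained with propidium iodide plus RNase A for 30 min at 37 °C, analysed by flow cytometry for phase distribution. Means ± SD, three independent experiments.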"}, "[4]": {"tested_on": "NCI-H1299", "assay": "Induction of apoptosis in human H1299 cells assessed as early apoptotic cells at 0.5 uM after 48 hrs by AnnexinV-FITC/PI staining-based flow cytometric analysis (reference value: 0.248%)", "type": "functional"}, "[5]": {"tested_on": "A549", "assay": "Inhibition of tumorsphere formation in human A549 cells assessed as reduction in side population ratio at 0.25 to 1 uM by PI/Hoechst 33342 staining based flow cytometry", "type": "functional, cell-based"}, "[6]": {"assay": "Half life in human liver microsomes at 2 uM in presence of NADPH measured up to 1 hr by HPLC analysis", "type": "ADME, Microsome", "procedure,_shortened": "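Compound at 2 μM incubated at 37 °C with liver microsomes (1 mg/mL), 3 mM MgCl2 and 0.1 M phosphate buffer pH 7.4; 5 min preincubation, then started with 3 mM NADPH. Aliquots (n = 3) at 0, 10, 20, 30, 45, 60 min quenched with ice-cold acetonitrile, centrifuged, supernatant by HPLC. t1/2 from linear-regression kinetic constant k.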"}, "[7]": {"biological_target": "Serine/threonine-protein kinase BRSK1 (Homo sapiens) (UniProt Q8TDC3)", "sequence (Q8TDC3 whole entry)": "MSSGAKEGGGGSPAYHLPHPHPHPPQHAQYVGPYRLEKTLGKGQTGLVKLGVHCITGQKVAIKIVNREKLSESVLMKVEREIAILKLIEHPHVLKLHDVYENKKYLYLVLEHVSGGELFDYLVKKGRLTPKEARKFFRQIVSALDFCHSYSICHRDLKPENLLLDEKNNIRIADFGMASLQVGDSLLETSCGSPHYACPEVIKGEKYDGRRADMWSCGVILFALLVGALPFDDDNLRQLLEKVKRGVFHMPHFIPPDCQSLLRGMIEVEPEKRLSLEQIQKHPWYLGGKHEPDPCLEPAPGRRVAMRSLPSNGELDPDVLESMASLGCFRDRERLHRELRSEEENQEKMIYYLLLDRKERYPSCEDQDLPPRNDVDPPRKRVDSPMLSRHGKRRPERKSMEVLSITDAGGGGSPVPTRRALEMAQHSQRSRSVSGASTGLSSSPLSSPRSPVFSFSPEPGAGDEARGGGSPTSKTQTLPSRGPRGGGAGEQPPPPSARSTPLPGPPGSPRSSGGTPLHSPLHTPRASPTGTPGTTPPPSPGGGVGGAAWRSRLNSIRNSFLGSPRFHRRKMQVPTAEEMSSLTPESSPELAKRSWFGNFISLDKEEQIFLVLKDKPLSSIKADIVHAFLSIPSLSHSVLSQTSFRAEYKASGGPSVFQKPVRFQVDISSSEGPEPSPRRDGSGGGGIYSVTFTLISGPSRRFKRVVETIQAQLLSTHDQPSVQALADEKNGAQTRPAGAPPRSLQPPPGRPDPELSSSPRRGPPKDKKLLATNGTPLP", "assay": "Inhibition of recombinant human BrSK1 (2 to end residues) at 1 uM using KKKVSRSGLYRSPSMPENLNRPR as substrate measured after 40 mins in presence of [gamma33P]ATP by scintillation counting method relative to control"}, "[8]": {"biological_target": "Mitogen-activated protein kinase kinase kinase 11 (Homo sapiens) (UniProt Q16584)", "sequence (Q16584 whole entry, looked up)": "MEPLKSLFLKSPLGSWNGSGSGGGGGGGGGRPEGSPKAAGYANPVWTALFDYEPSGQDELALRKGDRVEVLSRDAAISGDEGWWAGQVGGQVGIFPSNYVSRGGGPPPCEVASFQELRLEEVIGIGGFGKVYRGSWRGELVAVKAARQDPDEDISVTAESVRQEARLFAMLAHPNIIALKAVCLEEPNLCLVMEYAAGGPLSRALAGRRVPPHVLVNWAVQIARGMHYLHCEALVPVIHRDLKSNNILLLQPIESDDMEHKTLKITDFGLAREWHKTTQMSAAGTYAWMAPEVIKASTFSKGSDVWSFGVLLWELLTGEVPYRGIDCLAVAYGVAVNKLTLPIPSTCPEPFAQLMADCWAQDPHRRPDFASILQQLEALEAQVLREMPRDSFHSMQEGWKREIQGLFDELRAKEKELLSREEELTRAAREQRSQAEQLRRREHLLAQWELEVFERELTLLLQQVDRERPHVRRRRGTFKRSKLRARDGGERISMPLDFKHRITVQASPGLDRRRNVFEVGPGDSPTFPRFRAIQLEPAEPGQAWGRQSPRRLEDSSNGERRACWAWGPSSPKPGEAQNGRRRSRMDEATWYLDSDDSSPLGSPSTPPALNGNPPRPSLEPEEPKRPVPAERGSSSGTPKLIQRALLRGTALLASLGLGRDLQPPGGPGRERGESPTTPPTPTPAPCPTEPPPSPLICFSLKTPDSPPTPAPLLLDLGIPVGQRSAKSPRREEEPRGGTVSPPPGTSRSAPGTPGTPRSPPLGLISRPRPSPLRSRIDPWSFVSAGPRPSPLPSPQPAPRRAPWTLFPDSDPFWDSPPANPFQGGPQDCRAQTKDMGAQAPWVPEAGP", "assay": "Inhibition of human MLK3 at 1 uM by radiometric method relative to control", "procedure,_shortened": "(§1)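 Percent inhibition of kinase activity at a single compound concentration, measured by the outsourced Eurofins KinaseProfiler panel. Values are the mean of two independent experiments.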"}, "[9]": {"biological_target": "Cyclin-dependent kinase 2/cyclin E1 (Homo sapiens) (UniProt P24864+P24941)", "assay": "Inhibition of recombinant full-length human CDK2/cyclinE at 1 uM using Histone H1 as substrate measured after 40 mins in presence of [gamma33P]ATP by scintillation counting method relative to control", "type": "protein-complex assay"}, "[10]": {"biological_target": "CDK4/Cyclin D3 (Homo sapiens) (UniProt P11802+P30281)", "assay": "Inhibition of recombinant full-length human CDK4/cyclinD3 at 1 uM using Rb fragment as substrate measured after 40 mins in presence of [gamma33P]ATP by scintillation counting method relative to control", "type": "protein-complex assay", "procedure,_shortened": "as §1"}, "[11]": {"biological_target": "Dual specificity protein kinase CLK4 (Homo sapiens) (UniProt Q9HAZ1)", "sequence (Q9HAZ1 whole entry, looked up)": "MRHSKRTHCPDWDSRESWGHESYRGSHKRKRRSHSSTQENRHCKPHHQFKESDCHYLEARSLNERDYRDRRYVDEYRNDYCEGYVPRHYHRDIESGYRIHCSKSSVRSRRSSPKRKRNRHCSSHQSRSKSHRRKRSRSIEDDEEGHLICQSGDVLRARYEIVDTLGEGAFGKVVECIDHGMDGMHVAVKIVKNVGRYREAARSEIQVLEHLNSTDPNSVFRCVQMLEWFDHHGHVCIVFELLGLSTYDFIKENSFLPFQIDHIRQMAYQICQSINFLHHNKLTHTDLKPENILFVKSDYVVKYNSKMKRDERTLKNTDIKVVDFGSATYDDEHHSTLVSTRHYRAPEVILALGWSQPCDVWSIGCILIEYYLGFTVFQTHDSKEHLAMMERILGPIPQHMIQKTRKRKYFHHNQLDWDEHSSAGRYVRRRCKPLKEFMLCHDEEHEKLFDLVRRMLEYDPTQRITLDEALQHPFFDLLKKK", "assay": "Inhibition of recombinant human CLK4 (128 to end residues) at 1 uM using YRRAAVPPSPSLSRHSSPHQS(p) EDEEE as substrate measured after 40 mins in presence of [gamma33P]ATP by scintillation counting method relative to control", "procedure,_shortened": "(§2)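 Single-point inhibition at 1 µM was measured in the Eurofins KinaseProfiler panel. Values are the mean of two independent experiments.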"}, "[12]": {"biological_target": "Serine/threonine-protein kinase Nek9 (Homo sapiens) (UniProt Q8TD19)", "sequence (Q8TD19 whole entry, the tested form may be a part)": "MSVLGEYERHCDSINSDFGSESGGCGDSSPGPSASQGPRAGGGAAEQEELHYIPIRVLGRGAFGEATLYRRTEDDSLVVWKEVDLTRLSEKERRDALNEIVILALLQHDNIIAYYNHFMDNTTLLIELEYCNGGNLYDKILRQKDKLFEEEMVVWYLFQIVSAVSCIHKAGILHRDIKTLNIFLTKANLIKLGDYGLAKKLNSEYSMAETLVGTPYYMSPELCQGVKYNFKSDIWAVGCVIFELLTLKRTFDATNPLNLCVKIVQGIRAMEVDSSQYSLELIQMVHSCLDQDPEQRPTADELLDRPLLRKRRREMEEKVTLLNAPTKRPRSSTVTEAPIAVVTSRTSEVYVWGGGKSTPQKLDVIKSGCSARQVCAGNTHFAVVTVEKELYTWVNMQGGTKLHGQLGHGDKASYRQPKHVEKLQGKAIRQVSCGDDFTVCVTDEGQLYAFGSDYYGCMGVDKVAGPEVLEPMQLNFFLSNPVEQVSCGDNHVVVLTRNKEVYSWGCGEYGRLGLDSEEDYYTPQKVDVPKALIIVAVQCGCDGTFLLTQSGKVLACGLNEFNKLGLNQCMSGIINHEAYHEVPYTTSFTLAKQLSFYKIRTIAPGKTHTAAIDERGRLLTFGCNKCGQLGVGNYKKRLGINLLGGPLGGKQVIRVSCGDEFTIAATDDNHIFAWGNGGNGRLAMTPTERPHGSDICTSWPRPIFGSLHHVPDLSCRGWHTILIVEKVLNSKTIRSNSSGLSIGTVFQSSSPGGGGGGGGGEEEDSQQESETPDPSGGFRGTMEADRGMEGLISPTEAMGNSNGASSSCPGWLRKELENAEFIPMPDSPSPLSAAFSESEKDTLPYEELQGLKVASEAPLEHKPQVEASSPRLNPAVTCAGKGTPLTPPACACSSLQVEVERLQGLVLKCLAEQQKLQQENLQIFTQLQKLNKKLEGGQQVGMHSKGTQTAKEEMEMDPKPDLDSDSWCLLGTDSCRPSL", "assay": "Inhibition of recombinant human NEK9 (1 to 324 residues) at 1 uM using myelin basic protein as substrate measured after 40 mins in presence of [gamma33P]ATP by scintillation counting method relative to control"}, "[13]": {"biological_target": "Ephrin type-A receptor 3 (Homo sapiens) (UniProt P29320)", "assay": "Inhibition of recombinant human EphA3 (568 to end residues) at 1 uM using poly(Glu, Tyr) 4:1 as substrate measured after 40 mins in presence of [gamma33P]ATP by scintillation counting method relative to control"}, "[14]": {"tested_on": "Serine/threonine-protein kinase D1 (Homo sapiens), Q15139 [UNDEFINED MUTATION]", "sequence (Q15139 whole entry, looked up, stated change not applied)": "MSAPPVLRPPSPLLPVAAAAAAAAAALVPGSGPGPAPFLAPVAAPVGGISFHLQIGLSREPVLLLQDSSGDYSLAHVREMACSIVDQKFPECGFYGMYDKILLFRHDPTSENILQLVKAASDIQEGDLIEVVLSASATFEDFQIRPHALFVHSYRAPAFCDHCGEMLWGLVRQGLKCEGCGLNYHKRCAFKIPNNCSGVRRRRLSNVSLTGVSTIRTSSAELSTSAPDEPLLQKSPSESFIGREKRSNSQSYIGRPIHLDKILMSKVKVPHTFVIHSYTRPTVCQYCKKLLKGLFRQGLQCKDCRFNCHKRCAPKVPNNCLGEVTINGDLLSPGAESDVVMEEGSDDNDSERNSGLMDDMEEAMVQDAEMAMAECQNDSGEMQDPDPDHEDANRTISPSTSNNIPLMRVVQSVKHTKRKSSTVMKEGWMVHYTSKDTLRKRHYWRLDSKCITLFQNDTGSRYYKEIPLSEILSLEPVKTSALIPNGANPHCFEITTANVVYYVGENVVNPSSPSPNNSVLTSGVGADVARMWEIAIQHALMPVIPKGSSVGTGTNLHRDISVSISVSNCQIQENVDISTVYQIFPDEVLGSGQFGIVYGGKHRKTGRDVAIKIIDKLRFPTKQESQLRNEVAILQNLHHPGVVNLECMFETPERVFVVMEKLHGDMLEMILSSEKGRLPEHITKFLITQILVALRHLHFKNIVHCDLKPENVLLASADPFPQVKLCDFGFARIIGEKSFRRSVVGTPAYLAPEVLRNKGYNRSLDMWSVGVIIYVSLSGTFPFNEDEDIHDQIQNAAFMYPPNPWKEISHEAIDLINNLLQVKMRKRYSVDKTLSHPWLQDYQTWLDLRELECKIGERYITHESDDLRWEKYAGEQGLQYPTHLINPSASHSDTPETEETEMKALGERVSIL", "assay": "Inhibition of recombinant full-length human PKCmu R135A mutant at 1 uM using KKLNRTLSVA as substrate measured after 40 mins in presence of [gamma33P]ATP by scintillation counting method relative to control"}, "[15]": {"biological_target": "Macrophage-stimulating protein receptor (Homo sapiens) (UniProt Q04912)", "assay": "Inhibition of human Ron (983 to end residues) at 1 uM using GGMEDIYFEFMGGKKK as substrate measured after 40 mins in presence of [gamma33P]ATP by scintillation counting method relative to control", "procedure,_shortened": "as §1"}, "[16]": {"biological_target": "SRSF protein kinase 2 (Homo sapiens) (UniProt P78362)", "assay": "Inhibition of human SRPK2 (46 to end residues) at 1 uM using RSRSRSRSRSRSRSR as substrate measured after 40 mins in presence of [gamma33P]ATP by scintillation counting method relative to control", "procedure,_shortened": "as §1"}, "[17]": {"biological_target": "Serine/threonine-protein kinase 32A (Homo sapiens) (UniProt Q8WU08)", "sequence (Q8WU08 whole entry)": "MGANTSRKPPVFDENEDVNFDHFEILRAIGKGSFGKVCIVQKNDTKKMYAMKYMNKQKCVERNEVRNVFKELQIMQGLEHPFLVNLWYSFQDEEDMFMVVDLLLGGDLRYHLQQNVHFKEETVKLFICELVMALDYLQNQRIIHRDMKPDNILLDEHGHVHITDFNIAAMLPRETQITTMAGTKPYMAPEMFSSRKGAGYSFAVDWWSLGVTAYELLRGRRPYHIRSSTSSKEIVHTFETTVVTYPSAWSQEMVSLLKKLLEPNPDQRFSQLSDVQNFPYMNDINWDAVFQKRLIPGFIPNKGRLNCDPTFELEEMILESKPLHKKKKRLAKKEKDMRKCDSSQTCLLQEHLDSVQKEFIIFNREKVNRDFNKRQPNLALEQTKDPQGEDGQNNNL", "assay": "Inhibition of recombinant full-length human STK32A at 1 uM using casein as substrate measured after 120 mins in presence of [gamma33P]ATP by scintillation counting method relative to control"}, "[18]": {"biological_target": "Serine/threonine-protein kinase TBK1 (Homo sapiens) (UniProt Q9UHD2)", "assay": "Inhibition of recombinant full-length human TBK1 at 1 uM using KRRRALS(p)VASLPGL as substrate measured after 40 mins in presence of [gamma33P]ATP by scintillation counting method relative to control", "procedure,_shortened": "as §2"}, "[19]": {"biological_target": "Tyrosine-protein kinase TXK (Homo sapiens) (UniProt P42681)", "assay": "Inhibition of human Txk (256 to end residues) at 1 uM using GEEPLYWSFPAKKK as substrate measured after 40 mins in presence of [gamma33P]ATP by scintillation counting method relative to control", "procedure,_shortened": "as §1"}, "[20]": {"biological_target": "Mitogen-activated protein kinase 8 (Homo sapiens) (UniProt P45983)", "assay": "Inhibition of recombinant full-length human JNK1alpha1 at 1 uM using ATF2 as substrate measured after 40 mins in presence of [gamma33P]ATP by scintillation counting method relative to control"}, "[21]": {"biological_target": "Mitogen-activated protein kinase kinase kinase kinase 3 (Homo sapiens) (UniProt Q8IVH8)", "assay": "Inhibition of recombinant human MAP4K3 (1 to 291 residues) at 1 uM using RLGRDKYKTLRQIRQ as substrate measured after 40 mins in presence of [gamma33P]ATP by scintillation counting method relative to control"}}, "note": "Calls of active or inactive are those of the source. The rule behind the calls is not given here.", "data": [{"smiles": "CN(C)C(=O)c1cc2cnc(Nc3ccc(NC(=O)CCCCCCCN=C=S)cc3)nc2n1C1CCCC1", "values": [{"measurement": "IC50", "setting": "[1]", "value": 145, "unit": "nM"}, {"measurement": "IC50", "setting": "[2]", "value": 1990, "unit": "nM"}, {"measurement": "Activity", "setting": "[3]", "value": "Dose-dependent effect"}, {"measurement": "Activity", "setting": "[4]", "value": 0.758, "unit": "%"}, {"measurement": "inhibition", "setting": "[5]", "value": "Active"}, {"measurement": "half-life at 2 µM", "setting": "[6]", "value": 33, "unit": "min"}, {"measurement": "inhibition", "setting": "[7]", "value": 16, "unit": "%"}, {"measurement": "inhibition", "setting": "[8]", "value": 90, "unit": "%"}, {"measurement": "inhibition", "setting": "[9]", "value": 75, "unit": "%"}, {"measurement": "inhibition", "setting": "[10]", "value": 87, "unit": "%"}, {"measurement": "inhibition", "setting": "[11]", "value": 1, "unit": "%"}, {"measurement": "inhibition", "setting": "[12]", "value": 41, "unit": "%"}, {"measurement": "inhibition", "setting": "[13]", "value": 5, "unit": "%"}, {"measurement": "inhibition", "setting": "[14]", "value": 3, "unit": "%"}, {"measurement": "inhibition", "setting": "[15]", "value": 72, "unit": "%"}, {"measurement": "inhibition", "setting": "[16]", "value": 4, "unit": "%"}, {"measurement": "inhibition", "setting": "[17]", "value": 33, "unit": "%"}, {"measurement": "inhibition", "setting": "[18]", "value": 12, "unit": "%"}, {"measurement": "inhibition", "setting": "[19]", "value": 81, "unit": "%"}, {"measurement": "inhibition", "setting": "[20]", "value": 4, "unit": "%"}, {"measurement": "inhibition", "setting": "[21]", "value": 95, "unit": "%"}]}]}
